Reference: ChEMBL document CHEMBL5214982, “Identification and Biochemical Characterization of Pyrrolidinediones as Novel Inhibitors of the Bacterial Enzyme MurA” (J Med Chem, 2022)
Calls of active or inactive are those of the source. No cut-off for these calls is given here.

Experiments:
[1] = target: UDP-N-acetylglucosamine 1-carboxyvinyltransferase (Escherichia coli K-12) (UniProt P0A749); assay: Inhibition of wild type his tagged Escherichia coli K12 MurA at 20 uM using UDP-N-acetylglucosamine as substrate preincubated with substrate for 30 mins prior to compound addition for 15 mins followed by DTT and PEP addition and measured after 30 mins by malachite green based microplate reader analysis relative to control; conditions: time 45.0 min
Sequence of UDP-N-acetylglucosamine 1-carboxyvinyltransferase (Escherichia coli K-12) (P0A749 whole entry): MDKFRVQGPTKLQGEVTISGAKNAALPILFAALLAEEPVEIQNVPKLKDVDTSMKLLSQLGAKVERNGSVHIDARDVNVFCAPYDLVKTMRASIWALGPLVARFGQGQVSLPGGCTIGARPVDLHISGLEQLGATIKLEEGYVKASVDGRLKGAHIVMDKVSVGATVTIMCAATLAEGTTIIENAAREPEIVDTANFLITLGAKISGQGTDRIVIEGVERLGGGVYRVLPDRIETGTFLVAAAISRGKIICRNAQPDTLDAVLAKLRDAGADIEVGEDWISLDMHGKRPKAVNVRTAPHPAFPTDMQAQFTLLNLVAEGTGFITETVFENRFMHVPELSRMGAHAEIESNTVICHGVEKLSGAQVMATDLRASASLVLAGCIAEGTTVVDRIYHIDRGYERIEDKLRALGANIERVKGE

[2] = target: UDP-N-acetylglucosamine 1-carboxyvinyltransferase (Escherichia coli K-12, UniProt P0A749); assay: Inhibition of wild type his tagged Escherichia coli K12 MurA using UDP-N-acetylglucosamine as substrate […] for 15 mins followed by DTT and PEP addition and measured after 30 mins by malachite green based microplate reader analysis
Sequence of UDP-N-acetylglucosamine 1-carboxyvinyltransferase (P0A749 whole entry): as above

[3] = Stability in human plasma assessed as degradation at measured after 4 hrs by HPLC-MS analysis; type: ADME, cell-free; conditions: read-out: Drug degradation
[4] = Stability in human plasma assessed as half life at by HPLC-MS analysis; type: ADME, cell-free
[5] = Stability in human S9 fractions assessed as degradation at measured after 2 hrs by HPLC-MS analysis; type: ADME, subcellular, Liver, S9 fraction; conditions: read-out: Drug degradation
[6] = Stability in human S9 fractions assessed as half life at by HPLC-MS analysis; type: ADME, subcellular, Liver, S9 fraction
MRC5 = assay: Cytotoxicity against human MRC5 cells at upto 100 uM incubated for 24 hrs by MTT assay; type: toxicity, cell-based; conditions: mrc5, 24 h
Procedure, shortened: (§1)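 MRC-5 (20,000/well) or HepG2 (25,000/well) seeded, treated next day for 24 h with eight concentrations up to 100 μM (DMSO solutions). Viability by MTT: medium replaced with 0.5 mg/ml MTT in DMEM, cells lysed in DMSO, absorbance at 560 nm. Three independent experiments.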

HepG2 = assay: Cytotoxicity against human HepG2 cells at upto 100 uM incubated for 24 hrs by MTT assay; type: toxicity, cell-based; conditions: hepg2, 24 h; procedure, shortened: as §1
[7] = system: UDP-N-acetylglucosamine 1-carboxyvinyltransferase (Escherichia coli K-12), P0A749 [C115D]; assay: Inhibition of […] his tagged Escherichia coli K12 MurA C115D mutant at 2 uM using UDP-N-acetylglucosamine as substrate in presence of DTT and PEP by microplate reader analysis relative to control; conditions: time 45.0 min
Sequence of UDP-N-acetylglucosamine 1-carboxyvinyltransferase (Escherichia coli K-12), P0A749 [C115D] (P0A749 whole entry C115D): as the sequence (P0A749 whole entry) above, with C115D counted along it
Procedure, shortened: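 His-tagged C115D MurA preincubated directly with compounds (no UNAG preincubation) 15 min rt; fosfomycin and test compound each 2 μM final, 2% DMSO. Master mix added: 150 μM UNAG, 150 μM PEP, 2 mM DTT, 25 mM Tris-HCl pH 7.5; 37 °C 30 min. Malachite green/molybdate stop, A625 after 5 min, no-enzyme background subtracted; three independent experiments.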

[8] = target: UDP-N-acetylglucosamine 1-carboxyvinyltransferase (Escherichia coli K-12) (UniProt P0A749); assay: Inhibition of wild type his tagged Escherichia coli K12 MurA at 0.2 uM using UDP-N-acetylglucosamine as substrate preincubated with substrate for 15 mins prior to compound addition for 15 mins followed by DTT and PEP addition by dilution assay
Procedure, shortened: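 His-tagged WT MurA (30 μg) preincubated with 400 μM UNAG for 15 min, then with inhibitor (10 μM) for another 15 min. Mixture diluted 1:50 into master mix of 150 μM UNAG, 150 μM PEP, 2 mM DTT and 25 mM Tris-HCl pH 7.5 (final), giving 0.2 μM inhibitor; incubated 37°C 30 min. Malachite green/molybdate stop, A625 after 5 min, minus no-enzyme blank; three independent experiments.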

[9] = target: UDP-N-acetylglucosamine 1-carboxyvinyltransferase (Escherichia coli K-12) (UniProt P0A749); assay: Inhibition of wild type his tagged Escherichia coli K12 MurA at 2 uM using UDP-N-acetylglucosamine as substrate […] for 15 mins followed by DTT and PEP addition and measured after 30 mins by malachite green based microplate reader analysis relative to control; conditions: time 45.0 min

Row | SMILES | inhibition [1] [%] | IC50 [2] [µM] | other results
1 | CCOC(=O)C1=C(O)C(=O)N(c2nc3ccc(Cl)cc3s2)C1c1ccc(Cl)cc1 (centres undefined) | 34 |  | 
2 | CCOC(=O)C1=C(O)C(=O)N(c2nc3ccc(C)cc3s2)C1c1cccnc1 (centres undefined) | 29 |  | 
3 | CCOC(=O)C1=C(O)C(=O)N(c2nc3ccccc3s2)C1c1ccccc1 (centres undefined) | 0 |  | 
4 | CCOC(=O)C1=C(O)C(=O)N(c2nc3ccc(OC)cc3s2)C1c1ccc(-c2ccccc2)cc1 (centres undefined) | 51 | 22 | 
5 | CCOC(=O)C1=C(O)C(=O)N(c2nc3ccc(C)cc3s2)C1c1nc2ccccc2s1 (centres undefined) | 12 |  | 
6 | CCCCNc1ccc(C(=O)OCCN(C)C)cc1 [TETRACAINE] |  |  | metabolised at 4 h [3]: 100%; t1/2 [4]: 20 min
7 | CCOC(=O)C1=C(O)C(=O)N(c2nc3c(ccc4ccccc43)s2)C1c1ccccc1 (centres undefined) | 36 |  | 
8 | CCOC(=O)C1=C(O)C(=O)N(c2ccc(-c3ccccc3)cc2)C1c1ccccc1 (centres undefined) | 19 |  | 
9 | CC(C)(C)OC(=O)C1=C(O)C(=O)N(c2nc3ccc(Cl)cc3s2)C1c1ccccc1 (centres undefined) | 38 |  | 
10 | CCOC(=O)C1=C(O)C(=O)N(c2nc3c(Cl)cccc3s2)C1c1ccccc1 (centres undefined) | 18 |  | 
11 | CCOC(=O)C1=C(O)C(=O)N(c2nc3ccc(C)cc3s2)C1c1cccs1 (centres undefined) | 14 |  | 
12 | CCOC(=O)C1=C(O)C(=O)N(c2nc3ccc(C)cc3s2)C1c1ccco1 (centres undefined) | 21 |  | 
13 | Cc1cccc2sc(N3C(=O)C(O)=C(C(=O)OC(C)(C)C)C3c3ccccc3)nc12 (centres undefined) | 67 | 11 | 
14 | CCOC(=O)C1=C(O)C(=O)N(Cc2ccc(Cl)cc2)C1c1ccc(-c2ccccc2)cc1 (centres undefined) | 40 |  | 
15 | CCOC(=O)C1=C(O)C(=O)N(c2nc3ccc(C)cc3s2)C1c1ccccc1 (centres undefined) | 26 |  | 
16 | CCOC(=O)C1=C(O)C(=O)N(c2nc3c(F)cc(F)cc3s2)C1c1ccc(-c2ccccc2)cc1 (centres undefined) | 76 | 7.5 | 
17 | CCOC(=O)C1=C(O)C(=O)N(c2nc3ccc(C)cc3s2)C1c1ccccc1-c1cccs1 (centres undefined) | 50 | 22 | 
18 | CCOC(=O)C1=C(O)C(=O)N(c2nc3ccccc3s2)C1c1ccc(-c2ccccc2)cc1 (centres undefined) | 45 |  | 
19 | CCOC(=O)C1=C(O)C(=O)N(c2nc3ccc(C)cc3s2)C1c1ccccc1-c1ccccc1 (centres undefined) | 57 | 17 | 
20 | CCOC(=O)C1=C(O)C(=O)N(c2nc3ccc(C)cc3s2)C1c1cccc2ccccc12 (centres undefined) | 54 | 15 | 
21 | CCOC(=O)C1=C(O)C(=O)N(c2nc3ccc(C)cc3s2)C1c1ccc2ccccc2c1 (centres undefined) | 44 |  | 
22 | CCOC(=O)C1=C(O)C(=O)N(c2nc3c(OC)cccc3s2)C1c1ccc(-c2ccccc2)cc1 (centres undefined) | 31 | 25 | 
23 | CCOC(=O)C1=C(O)C(=O)N(c2nc3ccc(C)cc3s2)C1c1ccc(-c2ccccc2)o1 (centres undefined) | 37 |  | 
24 | CCOC(=O)C1=C(O)C(=O)N(c2nc3cc(C)c(C)cc3s2)C1c1ccc(-c2ccccc2)cc1 (centres undefined) | 85 | 5.8 | 

Row | SMILES | inhibition [1] [%] | IC50 [2] [µM] | other results
25 | CCOC(=O)C1=C(O)C(=O)N(c2ccccc2)C1c1ccc(-c2ccccc2)cc1 (centres undefined) | 13 |  | 
26 | CCOC(=O)C1=C(O)C(=O)N(c2nc3ccc(C)cc3s2)C1c1ccc2cc(O)ccc2c1 (centres undefined) | 43 |  | 
27 | CCOC(=O)C1=C(O)C(=O)N(c2nc3c(Cl)cccc3s2)C1c1ccc(-c2ccccc2)cc1 (centres undefined) | 73 | 7 | 
28 | CCOC(=O)C1=C(O)C(=O)N(c2nc3ccc(Cl)cc3s2)C1c1ccccc1 (centres undefined) | 14 |  | 
29 | CCOC(=O)C1=C(O)C(=O)N(c2nc3ccc(C)cc3s2)C1c1ccc(OC)c2ccccc12 (centres undefined) | 74 | 9.5 | 
30 | CCOC(=O)C1=C(O)C(=O)N(c2nc3ccc(Oc4ccccc4)cc3s2)C1c1ccccc1 (centres undefined) | 53 | 17 | 
31 | C[C@]12CC[C@H]3[C@@H](CCC4=CC(=O)CC[C@@]43C)[C@@H]1CC[C@@H]2O [TESTOSTERONE] |  |  | metabolised at 2 h [5]: 89%; t1/2 [6]: 5.9 min
32 | CCOC(=O)C1=C(O)C(=O)N(c2nc3ccc(C)cc3s2)C1c1ccc(-c2ccc(Cl)nn2)cc1 (centres undefined) | 36 |  | 
33 | Cc1ccc2nc(N3C(=O)C(O)=C(C(=O)OCCO)C3c3ccc(-c4ccc(Cl)cc4)o3)sc2c1 (centres undefined) | 43 |  | 
34 | CCOC(=O)C1=C(O)C(=O)N(c2nc3ccc(C)cc3s2)C1c1ccc(O)cc1 (centres undefined) | 23 |  | 
35 | CCOC(=O)C1=C(O)C(=O)N(c2nc3ccc(C)cc3s2)C1c1ccc(-c2ccc(Cl)cc2)o1 (centres undefined) | 75 | 9.9 | 
36 | CCOC(=O)C1=C(O)C(=O)N(c2ccc(Cl)cc2)C1c1ccc(Cl)cc1 (centres undefined) | 14 |  | 
37 | CCOC(=O)C1=C(O)C(=O)N(c2nc3ccc(C)cc3s2)C1c1cc(-c2ccccc2)cs1 (centres undefined) | 72 | 9.9 | 
38 | Cc1ccc2nc(N3C(=O)C(O)=C(C(=O)OC(C)(C)C)C3c3ccccc3)sc2c1 (centres undefined) | 38 |  | 
39 | CCOC(=O)C1=C(O)C(=O)N(c2nc3ccc(Br)cc3s2)C1c1ccc(-c2ccccc2)cc1 (centres undefined) | 52 | 21 | 
40 | CCOC(=O)C1=C(O)C(=O)N(c2nc3c(s2)CCCC3)C1c1ccccc1 (centres undefined) | 14 |  | 
41 | CCOC(=O)C1=C(O)C(=O)N(c2nc3ccc(C)cc3s2)C1c1ccc(-c2ccccc2)cc1 (centres undefined) | 76 | 8.5 | 
42 | CCOC(=O)C1=C(O)C(=O)N(c2nc3ccc(C(F)(F)F)cc3s2)C1c1ccc(-c2ccccc2)cc1 (centres undefined) | 70 | 6.1 | 
43 | CCOC(=O)C1=C(O)C(=O)N(c2nc3c(C)cccc3s2)C1c1ccccc1 (centres undefined) | 0 |  | 
44 | CCOC(=O)C1=C(O)C(=O)N(c2nc3ccc(Cl)cc3s2)C1c1ccc(-c2ccccc2)cc1 (centres undefined) | 78 | 5.1 | Activity (MRC5): Non-Toxic; Activity (HepG2): Non-Toxic
45 | CCOC(=O)C1=C(O)C(=O)N(c2nc3ccc(C)cc3s2)C1c1ccc(-c2ccc(C(F)(F)F)cc2Cl)o1 (centres undefined) | 94 | 4.8 | 
46 | C[C@@H]1O[C@@H]1P(=O)(O)O [FOSFOMYCIN] | 78 | 5.3 | inhibition [7]: -4%; inhibition [8]: Active; inhibition [9]: 31%
47 | COC(=O)C1=C(O)C(=O)N(c2nc3ccc(C)cc3s2)C1c1ccc(-c2ccc(Cl)cc2)o1 (centres undefined) | 59 | 16 | 
